Experimental data taken from ChEMBL document CHEMBL1143573, “Synthesis and structure-activity relationships of a new model of arylpiperazines. 8. Computational simulation of ligand-receptor interaction of 5-HT(1A)R agonists with selectivity over alpha1-adrenoceptors” (J Med Chem, 2005).

Legend:
[1] = target: T1, 5-hydroxytryptamine receptor 1A (Rattus norvegicus, UniProt P19327); experiment: In vitro inhibition of [3H]8-OH-DPAT binding to 5-hydroxytryptamine 1A receptor in rat cerebral cortex membranes; assay type: cell membranes, Membrane
T1 sequence (P19327 whole entry): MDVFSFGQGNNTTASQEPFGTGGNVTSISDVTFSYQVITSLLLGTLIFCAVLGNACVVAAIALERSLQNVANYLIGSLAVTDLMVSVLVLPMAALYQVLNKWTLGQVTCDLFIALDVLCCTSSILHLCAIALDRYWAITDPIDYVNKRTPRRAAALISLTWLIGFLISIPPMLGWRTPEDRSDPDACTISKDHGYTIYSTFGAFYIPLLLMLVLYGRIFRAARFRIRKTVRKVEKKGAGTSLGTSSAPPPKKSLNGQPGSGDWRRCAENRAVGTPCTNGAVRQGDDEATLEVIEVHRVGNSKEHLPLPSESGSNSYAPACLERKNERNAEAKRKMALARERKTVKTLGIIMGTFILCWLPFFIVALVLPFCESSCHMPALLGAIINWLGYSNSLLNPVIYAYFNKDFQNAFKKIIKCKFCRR
Summary of the method: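 Rat cerebral cortex membranes (about 1 mg protein) incubated 15 min at 37 °C with 0.6 nM [3H]-8-OH-DPAT in 50 mM Tris-HCl, pH 7.4, containing 10 nM clonidine and 30 nM prazosin. Nonspecific binding with 10 µM 5-HT. Compounds screened at 10^-6 M; curves run if displacement exceeded 55%. Filtration, scintillation counting, triplicates, 2-4 experiments; Ki by Cheng-Prusoff.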

[2] = target: T2, Adrenergic receptor alpha-1 (Rattus norvegicus, UniProt P15823+P23944+P43140); experiment: In vitro inhibition of [3H]prazosin binding to Alpha-1 adrenergic receptor in rat cerebral cortex membranes; assay type: cell membranes, Membrane
T2 sequence (P15823 whole entry): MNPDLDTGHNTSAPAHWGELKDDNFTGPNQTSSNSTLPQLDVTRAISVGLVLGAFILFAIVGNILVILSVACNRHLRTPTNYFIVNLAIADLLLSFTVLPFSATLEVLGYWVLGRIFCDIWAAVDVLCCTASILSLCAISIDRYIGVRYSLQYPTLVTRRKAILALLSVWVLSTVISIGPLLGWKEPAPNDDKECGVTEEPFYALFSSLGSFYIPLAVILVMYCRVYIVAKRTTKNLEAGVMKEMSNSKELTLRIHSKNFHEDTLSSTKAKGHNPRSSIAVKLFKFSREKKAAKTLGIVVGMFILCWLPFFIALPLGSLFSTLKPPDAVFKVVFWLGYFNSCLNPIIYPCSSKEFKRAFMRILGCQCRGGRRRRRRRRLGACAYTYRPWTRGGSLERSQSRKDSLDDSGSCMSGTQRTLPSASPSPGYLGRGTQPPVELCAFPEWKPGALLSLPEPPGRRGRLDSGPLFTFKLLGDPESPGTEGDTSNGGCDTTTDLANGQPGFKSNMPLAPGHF
T2 sequence (P23944 whole entry): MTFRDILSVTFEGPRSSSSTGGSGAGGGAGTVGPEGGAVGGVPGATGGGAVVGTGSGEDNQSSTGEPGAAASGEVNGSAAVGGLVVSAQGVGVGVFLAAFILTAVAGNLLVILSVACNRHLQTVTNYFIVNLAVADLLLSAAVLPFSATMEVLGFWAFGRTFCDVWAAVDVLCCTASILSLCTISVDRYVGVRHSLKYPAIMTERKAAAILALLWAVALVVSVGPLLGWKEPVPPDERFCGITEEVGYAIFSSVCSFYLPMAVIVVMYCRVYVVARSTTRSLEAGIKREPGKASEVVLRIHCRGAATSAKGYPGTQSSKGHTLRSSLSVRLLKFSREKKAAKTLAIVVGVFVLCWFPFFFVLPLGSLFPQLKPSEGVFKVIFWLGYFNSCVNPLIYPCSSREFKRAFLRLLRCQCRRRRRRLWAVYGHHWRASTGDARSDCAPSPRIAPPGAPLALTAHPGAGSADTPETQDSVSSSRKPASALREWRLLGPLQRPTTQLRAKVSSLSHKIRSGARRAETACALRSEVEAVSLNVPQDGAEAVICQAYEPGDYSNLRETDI
T2 sequence (P43140 whole entry): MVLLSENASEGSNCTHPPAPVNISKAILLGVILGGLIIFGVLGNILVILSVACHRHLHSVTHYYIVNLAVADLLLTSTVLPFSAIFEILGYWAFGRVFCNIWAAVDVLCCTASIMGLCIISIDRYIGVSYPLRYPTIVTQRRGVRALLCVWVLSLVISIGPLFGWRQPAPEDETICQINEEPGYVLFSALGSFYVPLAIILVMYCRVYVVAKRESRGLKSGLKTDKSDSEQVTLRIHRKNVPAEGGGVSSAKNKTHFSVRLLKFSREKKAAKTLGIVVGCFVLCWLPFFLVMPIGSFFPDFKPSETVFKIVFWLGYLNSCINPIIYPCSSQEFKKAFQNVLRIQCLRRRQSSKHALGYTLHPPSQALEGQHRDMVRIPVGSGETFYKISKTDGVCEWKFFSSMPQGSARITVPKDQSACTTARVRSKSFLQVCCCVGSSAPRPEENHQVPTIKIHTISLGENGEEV
Summary of the method: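 Rat cerebral cortex membranes (about 250 µg protein) in 50 mM Tris-HCl with 10 mM MgCl2, pH 7.4. Incubated 30 min at 25 °C with 0.2 nM [3H]prazosin and six competitor concentrations. Nonspecific binding with 10 µM phentolamine. Compounds screened at 10^-6 M, curves run if displacement exceeded 55%. Triplicates, 2-4 experiments; Ki by Cheng-Prusoff.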

[3] = target: 5-hydroxytryptamine receptor 4 (Rattus norvegicus, UniProt Q62758); experiment: In vitro inhibition of [3H]GR-113808 binding to 5-hydroxytryptamine 4 receptor of rat striatum membranes; assay type: cell membranes, Membrane
5-hydroxytryptamine receptor 4, sequence (Q62758 whole entry): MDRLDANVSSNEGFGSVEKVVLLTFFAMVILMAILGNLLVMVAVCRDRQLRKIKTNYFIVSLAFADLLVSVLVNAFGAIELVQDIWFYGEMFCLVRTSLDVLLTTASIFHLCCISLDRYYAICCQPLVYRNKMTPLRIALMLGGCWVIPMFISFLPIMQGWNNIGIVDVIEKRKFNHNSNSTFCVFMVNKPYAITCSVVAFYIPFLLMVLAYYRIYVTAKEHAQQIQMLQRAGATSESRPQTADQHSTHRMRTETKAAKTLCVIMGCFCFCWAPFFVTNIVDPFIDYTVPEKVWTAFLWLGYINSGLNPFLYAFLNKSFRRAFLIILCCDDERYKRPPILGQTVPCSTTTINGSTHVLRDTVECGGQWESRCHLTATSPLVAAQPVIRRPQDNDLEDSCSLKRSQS
Summary of the method: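 Membranes from rat striatum were incubated 30 min at 37 °C with 0.1 nM [3H]GR113808 in 50 mM HEPES, pH 7.4. Nonspecific binding with 30 µM 5-HT. Bound radioactivity counted after GF/B filtration, triplicates. Ki from iterative curve fit via Cheng-Prusoff.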

[4] = target: Sodium-dependent serotonin transporter (Rattus norvegicus, UniProt P31652); experiment: In vitro inhibition of [3H]paroxetine binding to 5-hydroxytryptamine transporter in rat cerebral cortex membranes; assay type: cell membranes, Membrane
Sodium-dependent serotonin transporter, sequence (P31652 whole entry): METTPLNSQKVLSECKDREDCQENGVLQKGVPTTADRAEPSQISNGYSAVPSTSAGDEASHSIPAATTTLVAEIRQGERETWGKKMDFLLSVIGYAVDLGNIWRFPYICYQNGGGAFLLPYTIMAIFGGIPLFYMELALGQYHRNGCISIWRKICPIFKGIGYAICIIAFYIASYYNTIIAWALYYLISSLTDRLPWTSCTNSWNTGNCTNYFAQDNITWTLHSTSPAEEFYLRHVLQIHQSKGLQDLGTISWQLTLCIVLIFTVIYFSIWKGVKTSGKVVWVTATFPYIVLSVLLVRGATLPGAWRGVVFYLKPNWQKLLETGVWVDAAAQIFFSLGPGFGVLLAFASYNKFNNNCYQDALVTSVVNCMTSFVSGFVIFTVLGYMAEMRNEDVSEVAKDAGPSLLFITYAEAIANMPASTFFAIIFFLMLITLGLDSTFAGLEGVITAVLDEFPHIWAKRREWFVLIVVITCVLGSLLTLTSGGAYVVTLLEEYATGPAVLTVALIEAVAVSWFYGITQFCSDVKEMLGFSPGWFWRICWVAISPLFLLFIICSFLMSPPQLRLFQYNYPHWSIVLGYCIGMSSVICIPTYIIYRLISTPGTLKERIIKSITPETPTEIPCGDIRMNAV
Summary of the method: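 Rat cortical membranes (about 120 µg protein) incubated 60 min at 25 °C with 0.2 nM [3H]paroxetine. Buffer is Tris-HCl with 20 mM NaCl and 5 mM KCl, pH 7.4. Nonspecific binding with 10 µM fluoxetine. Filtration, scintillation counting, triplicates; Ki by Cheng-Prusoff.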

[5] = target: 5-hydroxytryptamine receptor 7 (Rattus norvegicus, UniProt P32305); experiment: In vitro inhibition of [3H]5-CT binding to 5-hydroxytryptamine 7 receptor in rat hypothalamus membranes; assay type: cell membranes, Membrane
5-hydroxytryptamine receptor 7, sequence (P32305 whole entry): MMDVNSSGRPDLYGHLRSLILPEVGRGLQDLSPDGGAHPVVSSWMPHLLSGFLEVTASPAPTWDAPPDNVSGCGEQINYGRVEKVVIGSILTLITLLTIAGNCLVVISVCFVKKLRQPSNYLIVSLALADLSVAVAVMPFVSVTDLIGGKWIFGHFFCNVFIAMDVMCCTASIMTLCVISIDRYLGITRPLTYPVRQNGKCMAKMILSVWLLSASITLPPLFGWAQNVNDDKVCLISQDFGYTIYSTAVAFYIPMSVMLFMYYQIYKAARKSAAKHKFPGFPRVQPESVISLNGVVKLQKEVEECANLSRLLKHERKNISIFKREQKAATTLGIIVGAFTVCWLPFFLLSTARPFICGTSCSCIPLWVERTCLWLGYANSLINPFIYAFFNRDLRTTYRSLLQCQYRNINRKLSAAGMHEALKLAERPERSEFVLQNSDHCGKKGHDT
Summary of the method: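 Rat hypothalamus membranes were incubated 120 min at 23 °C with 0.5 nM [3H]-5-CT. Nonspecific binding with 10 µM 5-HT. Filtration and scintillation counting, triplicates, 2-4 experiments. Ki from curve fit by Cheng-Prusoff.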

[6] = target: T3, 5-hydroxytryptamine receptor 1A (Homo sapiens) (UniProt P08908); experiment: (§1) Inhibition of forskolin-induced increase in cAMP in human 5-hydroxytryptamine 1A receptor expressed HeLa cells; assay type: functional, cell-based
T3 sequence (whole entry): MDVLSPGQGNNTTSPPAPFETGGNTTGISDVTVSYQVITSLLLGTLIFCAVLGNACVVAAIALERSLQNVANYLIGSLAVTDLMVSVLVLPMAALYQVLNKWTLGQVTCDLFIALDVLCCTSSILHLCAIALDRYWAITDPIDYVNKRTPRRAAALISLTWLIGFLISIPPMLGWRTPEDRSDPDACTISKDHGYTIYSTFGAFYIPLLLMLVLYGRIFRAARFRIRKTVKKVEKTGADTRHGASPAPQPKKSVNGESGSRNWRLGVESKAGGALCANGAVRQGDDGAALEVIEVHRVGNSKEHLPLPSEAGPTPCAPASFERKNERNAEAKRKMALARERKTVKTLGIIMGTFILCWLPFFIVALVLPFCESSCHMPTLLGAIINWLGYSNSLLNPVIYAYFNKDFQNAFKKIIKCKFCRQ
Summary of the method: (§2)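 HeLa cells stably expressing human 5-HT1A (HA 6) were plated 48 h ahead. Cells treated 10 min at 37 °C, 5% CO2, with 0.5 mM IBMX, 10 µM forskolin and compound (10-9-10-5 M), then lysed in 65% ethanol. cAMP measured by [3H] radioimmunoassay, expressed as % of forskolin-stimulated adenylate cyclase activity. Duplicate experiments, four wells per concentration; EC50 by curve fit.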

[7] = target: 5-hydroxytryptamine receptor 2A (Rattus norvegicus, UniProt P14842); experiment: In vitro inhibition of [3H]ketanserin binding to 5-hydroxytryptamine 2A receptor in rat cerebral frontal cortex membranes; assay type: cell membranes, Membrane
5-hydroxytryptamine receptor 2A, sequence (P14842 whole entry): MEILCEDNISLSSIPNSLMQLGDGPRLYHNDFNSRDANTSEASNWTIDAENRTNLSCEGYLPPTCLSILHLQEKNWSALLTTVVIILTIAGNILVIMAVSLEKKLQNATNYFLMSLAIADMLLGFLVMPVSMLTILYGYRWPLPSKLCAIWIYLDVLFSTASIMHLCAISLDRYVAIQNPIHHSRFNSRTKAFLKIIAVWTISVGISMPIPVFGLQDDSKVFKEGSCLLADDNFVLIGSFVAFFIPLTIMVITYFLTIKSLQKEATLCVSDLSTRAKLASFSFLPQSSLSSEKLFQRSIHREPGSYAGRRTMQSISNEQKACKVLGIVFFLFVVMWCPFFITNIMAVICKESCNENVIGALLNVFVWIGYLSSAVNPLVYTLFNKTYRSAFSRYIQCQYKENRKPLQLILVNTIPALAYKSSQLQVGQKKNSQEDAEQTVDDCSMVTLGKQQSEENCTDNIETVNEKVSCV
Summary of the method: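 Rat frontal cortex membranes were incubated 15 min at 37 °C with 0.4 nM [3H]ketanserin. Nonspecific binding with 1 µM cinanserin. Filtration, scintillation counting, triplicates; Ki by Cheng-Prusoff.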

[8] = target: T4, 5-hydroxytryptamine receptor 1A (Homo sapiens, UniProt P08908); experiment: as §1; assay type: functional, cell-based; summary of the method: as §2
T4 sequence (P08908 whole entry): T3 sequence (whole entry)

[9] = target: T5, 5-hydroxytryptamine receptor 3A (Rattus norvegicus, UniProt P35563); experiment: In vitro inhibition of [3H]LY-278584 binding to 5-hydroxytryptamine 3 receptor in rat cerebral cortex membranes; assay type: cell membranes, Membrane
T5 sequence (P35563 whole entry): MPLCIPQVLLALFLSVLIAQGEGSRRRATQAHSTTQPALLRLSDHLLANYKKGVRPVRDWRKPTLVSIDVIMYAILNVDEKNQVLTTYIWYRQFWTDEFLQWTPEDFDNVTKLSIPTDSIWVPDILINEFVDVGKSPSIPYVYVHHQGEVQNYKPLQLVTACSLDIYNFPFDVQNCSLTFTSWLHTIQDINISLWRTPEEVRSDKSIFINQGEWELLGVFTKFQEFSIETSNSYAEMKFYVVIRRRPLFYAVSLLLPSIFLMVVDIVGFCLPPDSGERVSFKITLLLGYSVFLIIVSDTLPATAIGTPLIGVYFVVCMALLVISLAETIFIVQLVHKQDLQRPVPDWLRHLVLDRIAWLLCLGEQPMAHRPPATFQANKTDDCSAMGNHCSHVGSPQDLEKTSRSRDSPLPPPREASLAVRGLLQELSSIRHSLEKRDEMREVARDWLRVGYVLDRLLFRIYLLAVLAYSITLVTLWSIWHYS
Summary of the method: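 Sucrose-prepared rat cerebral cortex membranes were incubated 30 min at 25 °C with 0.7 nM [3H]LY278584. Nonspecific binding with 10 µM 5-HT. Filtration and scintillation counting, triplicates; Ki by Cheng-Prusoff.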

D(2) dopamine receptor = D(2) dopamine receptor (Rattus norvegicus, UniProt P61169); experiment: In vitro inhibition of [3H]-raclopride binding to Dopamine receptor D2 in rat striatum membranes; assay type: cell membranes, Membrane
D(2) dopamine receptor, sequence (P61169 whole entry): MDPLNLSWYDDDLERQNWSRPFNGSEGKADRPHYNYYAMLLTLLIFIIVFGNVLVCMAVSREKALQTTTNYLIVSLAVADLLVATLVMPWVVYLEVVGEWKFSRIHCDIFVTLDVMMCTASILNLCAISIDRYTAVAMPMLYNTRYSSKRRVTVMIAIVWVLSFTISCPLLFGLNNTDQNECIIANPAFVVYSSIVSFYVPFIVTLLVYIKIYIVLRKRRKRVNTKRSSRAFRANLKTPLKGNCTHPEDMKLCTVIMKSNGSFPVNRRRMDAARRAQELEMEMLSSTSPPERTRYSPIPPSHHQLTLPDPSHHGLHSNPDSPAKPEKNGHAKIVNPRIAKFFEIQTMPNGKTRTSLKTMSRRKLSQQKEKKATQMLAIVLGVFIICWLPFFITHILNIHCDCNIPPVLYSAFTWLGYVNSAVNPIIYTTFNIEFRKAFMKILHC
Summary of the method: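 Male Sprague-Dawley rat striatum membranes (125-150 µg protein) incubated 60 min at 25 °C with 0.8 nM [3H]raclopride and six competitor concentrations. Nonspecific binding with 1 µM (+)-butaclamol. GF/B filtration, scintillation counting, triplicates. Ki by Cheng-Prusoff.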

[10] = target: GABA-A receptor; anion channel; experiment: In vitro inhibition of [3H]flunitrazepam binding to Benzodiazepine receptor of rat cerebral cortex membranes; assay type: cell membranes, Membrane
Summary of the method: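 Rat brain membranes (about 100 µg protein) in 25 mM potassium phosphate, pH 7.4, incubated 90 min at 0-4 °C with 0.25 nM [3H]flunitrazepam. Nonspecific binding with 2 µM diazepam. Filtration, scintillation counting, triplicates; Ki by Cheng-Prusoff.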

Structure (SMILES) | Ki [2] [nM] | further results
O=C1C2CCCN2C(=O)CN1CN1CCN(c2cccc3ccccc23)CC1 (configuration not stated) | > 1000 | Ki [1]: 6.7 nM
C[C@H]1CN(c2cccc3ccccc23)CCN1CN1CC(=O)N2CCC[C@H]2C1=O | > 1000 | –
O=C1[C@H]2CCCN2C(=O)CN1CN1CCN(c2cccc3ccccc23)CC1 | > 1000 | Ki [1]: 4.6 nM
C[C@@H]1CN(c2cccc3ccccc23)CCN1CN1CC(=O)N2CCC[C@H]2C1=O | > 1000 | –
O=C1C2CCCN2C(=O)CN1CCCCN1CCN(c2cccc3ccccc23)CC1 (configuration not stated) | 8 | –
O=C1[C@@H]2CCCN2C(=O)CN1CN1CCN(c2cccc3ccccc23)CC1 | > 1000 | Ki [1]: 4.1 nM; Ki [3]: > 10000 nM; Ki [4]: 976 nM; Ki [5]: 101 nM; Maximal effect [6]: 90.3%; Ki [7]: 13.5 nM; EC50 [8]: 150 nM; Ki [9]: 8.9 nM; Ki (D(2) dopamine receptor): 192 nM; Ki [10]: > 10000 nM
O=C1[C@@H]2CCCN2C(=O)CN1CN1CCN(c2cccc3c2CC=COO3)CC1 | > 1000 | Ki [1]: 12.3 nM
O=C1C2CCCN2C(=O)N1CCCCN1CCN(c2cccc3[nH]cnc23)CC1 (configuration not stated) | 19.4 | –
C[C@@H]1CN(c2cccc3ccccc23)CCN1CN1CC(=O)N2CCC[C@@H]2C1=O | > 1000 | –
O=C1C2CCCCN2C(=O)N1CN1CCN(c2cccc3ccccc23)CC1 (configuration not stated) | > 1000 | –
C[C@H]1CN(c2cccc3ccccc23)CCN1CCCCN1CC(=O)N2CCC[C@H]2C1=O | 34.4 | –
O=C1C2CCCN2C(=O)N1CN1CCN(c2cccc3[nH]cnc23)CC1 (configuration not stated) | > 10000 | –
C[C@H]1CN(c2cccc3ccccc23)CCN1CN1CC(=O)N2CCC[C@@H]2C1=O | > 1000 | –
O=C1C2CCCN2C(=O)CN1CN1CCN(c2cccc3c2CC=COO3)CC1 (configuration not stated) | > 1000 | Ki [1]: 11.6 nM
O=C1C2CCCCN2C(=O)N1CN1CCN(c2cccc3c2OCCO3)CC1 (configuration not stated) | > 1000 | –
C[C@@H]1CN(c2cccc3ccccc23)CCN1CCCCN1CC(=O)N2CCC[C@@H]2C1=O | 20.1 | –
CCS(=O)(=O)Nc1cccc(N2CCN(CCCCN3C(=O)C4CCCN4C3=O)CC2)c1 (configuration not stated) | > 1000 | –
O=C1C2CCCN2C(=O)N1CN1CCN(c2cccc3ccccc23)CC1 (configuration not stated) | > 1000 | –
